ABCB1 block: blocks JC-1 efflux by human ABCB1 transporter | P08183 | CCRF-Adr cells, flow cytometry | actives 0.067% (n = 190,000) | inhibition, % at 6.6 µM; in the data active means inhibition above about 40%;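 further: 0% = vehicle and 100% = reference inhibitor; higher value means more JC-1 retained so stronger ABCB1 efflux block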
Diaph act CS: activates diaphorase or chemically reduces, flagging diaphorase assay artifacts. Diaphorase/resazurin coupled assay, resorufin fluorescence, 16 min; hits give high values; 1 = vehicle wells, 0 = NADH-free wells. activation factor at 20 µM. actives 0.005% (n = 190,000);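 active means diaphorase activity raised at least twofold by the compound at 20 µM; inactive means activation factor below 2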
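Material: bacterial diaphorase enzyme (C. kluyveri); amount: enzyme 0.07 U/mL final; reagent: NADH substrate 0.114 mM plus resazurin dye 0.1 mM, final; doses: single compound dose of 20 µM, 1% DMSO final; timing: 16 min enzyme reaction, ambient temperature; measured by: fluorescence of resorufin, 544 nm excitation, 590 nm emission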
ABCB6 inh MLPCN: human ABCB6 transporter inhibition | Q9NP58 | K562-ABCB6 porphyrin accumulation, flow cytometry, 1 h; hits give low values | fluorescence ratio to DMSO, % at 10 µM | actives 0.19% (n = 360,000) | AID 602162;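 active means fluorescence ratio to DMSO below 75%, the collection mean minus 3 SD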;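 further: signal is porphyrin accumulated inside mitochondria; 100% equals median channel fluorescence of DMSO control wells; lower ratio means ABCB6 inhibition with less porphyrin fluorescence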
Target sequence (Q9NP58 whole entry, looked up): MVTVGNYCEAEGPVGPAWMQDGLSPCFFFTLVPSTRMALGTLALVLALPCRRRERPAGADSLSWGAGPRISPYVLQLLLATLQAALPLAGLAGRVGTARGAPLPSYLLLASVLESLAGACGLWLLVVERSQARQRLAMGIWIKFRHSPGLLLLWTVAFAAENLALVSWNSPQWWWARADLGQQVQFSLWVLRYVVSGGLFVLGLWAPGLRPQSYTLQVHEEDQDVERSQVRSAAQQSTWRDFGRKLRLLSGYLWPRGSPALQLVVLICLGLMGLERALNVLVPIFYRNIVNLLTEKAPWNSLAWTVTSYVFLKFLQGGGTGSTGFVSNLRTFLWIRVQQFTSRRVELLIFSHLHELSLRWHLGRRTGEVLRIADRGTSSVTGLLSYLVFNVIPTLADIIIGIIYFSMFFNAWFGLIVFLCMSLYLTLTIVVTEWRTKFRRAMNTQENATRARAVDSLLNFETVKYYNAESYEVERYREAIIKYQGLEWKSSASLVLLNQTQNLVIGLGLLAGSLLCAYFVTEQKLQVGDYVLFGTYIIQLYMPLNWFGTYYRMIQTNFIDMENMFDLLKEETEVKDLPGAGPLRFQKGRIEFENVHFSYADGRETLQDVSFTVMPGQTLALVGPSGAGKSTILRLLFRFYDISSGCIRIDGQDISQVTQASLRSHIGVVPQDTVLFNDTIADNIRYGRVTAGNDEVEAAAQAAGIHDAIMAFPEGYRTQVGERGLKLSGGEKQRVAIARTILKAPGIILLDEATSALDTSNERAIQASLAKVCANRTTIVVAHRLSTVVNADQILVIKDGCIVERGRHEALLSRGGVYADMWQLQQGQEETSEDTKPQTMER
FLuc inhib CS: inhibits firefly luciferase, flagging false hits in luciferase inhibition screens; ATPLite firefly luciferase biochemical luminescence, 10 min; actives 1.5% (n = 200,000); P08659; inhibition, % at 10 µM;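 active means inhibition above about 50% when tested at 10 µM, limit read from the data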
FLuc act counter: affects firefly luciferase, flagging false hits in luciferase stimulation screens | ATPlite luciferase biochemical, luminescence, 10 min; 0 = ATP-free wells, 1 = DMSO control | P08659 | 200,000 tested, under 10 active | AID 1027 | activation factor at 10 µM;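 active means luciferase activation factor, scaled between plate controls, of at least 2 with compound at 10 µM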
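System: Luciferase/luciferin detection reagent, cell-free biochemical luciferase assay | Medium: PBS buffer for ATP | Dosing: Test compounds dosed from 2 mM stocks in 100% DMSO | Timing: 10 min at ambient temperature | Signal: Luminescence measurement of luciferase light output | Evaluation: Luciferase activation, seen as luminescence increase over controls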
ABCG2 inh: blocks JC-1 efflux by human ABCG2 transporter | inhibition, % at 6.6 µM | AID 1325 | actives 0.1% (n = 190,000) | IgMXP3 cells, flow cytometry | Q9UNQ0;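 active means inhibition above 80%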;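 further: 0% = DMSO and 100% = nicardipine control wells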
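Times: 10 min at 25 °C | Test system: Two drug-resistant human cell lines, ABCG2 and ABCB1 | Quantity: 3 million cells/mL final, two lines in 1:1 ratio | Signal: Flow cytometry, 530 nm JC-1 signal | Dosing: Compound at 6.6 µM | Controls: Nicardipine and DMSO wells | Reagent: JC-1 as fluorescent efflux pump substrate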
* marks the source's active call; other numbers are inactive results; · = no result shown. Only a selection was taken, and hits are over-represented in it overall.

SMILES	ABCB1 block	Diaph act CS	ABCB6 inh MLPCN	FLuc inhib CS	FLuc act counter	ABCG2 inh
COc1ccc(OC)c(NC(=O)Nc2nc(C(C)N)cs2)c1 (centres undefined)	·	·	95	·	·	·
COc1ccc(NC(=O)c2ccc(NC(=O)CSc3nc(N)cc(=O)[nH]3)cc2)cc1	·	·	87	·	·	·
CC(C)[C@H](NC(=O)c1ccc(Br)cc1)C(=O)NC1CCCCC1	·	·	97	·	·	·
O=c1c(Cl)c(N2CCOCC2)cnn1-c1nc2ccccc2[nH]1	0	1	96	71*	0.3	3
CCC1CCCCN1CCCNC(=O)Cn1cnc2sc(C)c(S(=O)(=O)N3CC(C)CC(C)C3)c2c1=O (centres undefined)	·	·	96	·	·	·
CC(=O)Nc1cccc(NC(=O)CSc2nc(=O)n(CCN3CCOCC3)c3c2CCCC3)c1	·	·	94	·	·	·
O=C(CSc1cn(Cc2ccccc2)c2ccccc12)Nc1nccs1	1	0.7	95	50*	0.5	2
CC(=O)Nc1ccc(NC(=O)CSc2ccc(-c3ccc4c(c3)OCO4)nn2)cc1	0	0.9	103	3	1	-3
O=C1NC(Cc2ccc(O)cc2)c2nc3cc(F)c(F)cc3c(=O)n2-c2ncccc21 (centres undefined)	·	·	103	·	·	·
Cc1cc(NC(=O)C(C)SCC(=O)OCc2c(Cl)cccc2Cl)no1 (centres undefined)	·	·	96	·	·	·
Cc1ccc(CNc2nc(N)c([N+](=O)[O-])c(Nc3cccc(F)c3)n2)cc1	0	1	101	-10	1.1	1
CCCCNC(=O)c1ccccc1SCc1c(C)noc1C	·	·	85	·	·	·
COc1cccc(C=Nc2ccccc2C#N)c1O	1	0.8	97	89*	0.1	3
COC(=O)Cc1ccc(NC(=S)N2CCCC(C)C2)cc1 (centres undefined)	·	1.1	101	89*	0.1	-2
N/C(=N/OC(=O)c1cccc([N+](=O)[O-])c1)c1cccc([N+](=O)[O-])c1	0	1.1	102	-1	1	5
c1ccc(-c2ccc(-c3nc(-c4ccccn4)no3)cc2)cc1	1	1	93	94*	0.1	1
Cc1ccc(-c2cn3nc(C)c(C)nc3n2)cc1	1	0.9	102	75*	0.2	8
O=C(COC(=O)c1cccnc1Cl)c1ccc(OC(F)F)cc1	0	1	96	54*	0.5	5
N/C(=N\OC(=O)c1cccc(Br)c1)c1ccc(Br)cc1	0	0.9	96	-1	1	14
COc1ccc(S(=O)(=O)NC(=O)C2(C)CCN2C(=O)C2(c3ccccc3)CC2)cc1 (centres undefined)	·	·	96	·	·	·
Cc1cc2c(NC3CCCCC3)ncnc2s1	·	·	101	·	·	·
COc1ccccc1C(=O)Nc1nc(-c2cccs2)c(NC(C)=O)s1	0	0.9	95	50*	0.5	0
Clc1ccc(-c2nc3n(n2)Cc2ccccc2-3)cc1	1	1	101	58*	0.4	2
Cc1nc(-c2ccc(NC(=O)c3ccccc3)cc2)cs1	0	0.9	96	88*	0.1	1
CCn1nccc1NC(=O)c1csc([C@H]2C[C@H](O)[C@@H](CO)O2)n1	·	·	99	·	·	·
SMILES	ABCB1 block	Diaph act CS	ABCB6 inh MLPCN	FLuc inhib CS	FLuc act counter	ABCG2 inh
CC(C)c1ccc(/C=N\NC(=O)c2ccc(Cn3cccn3)o2)cc1	0	1.1	98	72*	0.3	1
Cc1cccc(/C=C/c2nc3ccccc3c(=O)[nH]2)c1	0	1	103	68*	0.3	2
COCCN(C(=O)CCc1nnc(Cc2c[nH]c3ccccc23)o1)C(C)C	·	·	99	·	·	·
Cc1cccc(S(=O)(=O)NC(=O)C2(C)CCN2C(=O)CCc2ccccc2)c1 (centres undefined)	·	·	94	·	·	·
C/C(=N\NC(=O)COc1ccc(C#N)cc1)c1ccc(N2CCOCC2)cc1	0	1	104	0	1	3
Cc1ccc(C(=O)c2cc3ccccc3o2)cc1	0	0.9	92	57*	0.4	1
Cc1ccc(-n2c(C)cc(C3=NNC(=NC4CC4)SC3)c2C)cc1C	0	0.9	103	63*	0.4	0
CC(=O)Nc1cccc(NC(=O)c2cc3ccccc3o2)c1	1	0.8	98	64*	0.4	49
O=C(COc1ncnc2ccccc12)c1ccc(Cl)cc1	0	0.9	93	80*	0.2	3
O/C(=C\c1nc2ccccc2nc1/C=C(\O)c1ccccc1)c1ccccc1	2	0.8	198	73*	0.3	0
NS(=O)(=O)c1ccc(NC(=O)COC(=O)C2CC2)cc1	·	·	94	·	·	·
C=CCOc1ccccc1CNc1ccc2c(c1)OCCO2	1	0.8	108	74*	0.3	13
O=C(Nc1nc2ccccc2[nH]1)c1ccc(F)cc1	5	0.9	91	91*	0.1	49
Cc1ccc(S(=O)(=O)N(C)C[C@@H]2OCCCC[C@H](C)Oc3ccc(NC(=O)Nc4ccc(F)cc4)cc3C(=O)N([C@H](C)CO)C[C@H]2C)cc1	·	·	102	·	·	·
CCOC(=O)N1CCN(C(=O)CSc2ccc(-c3ccc(OC)cc3)nn2)CC1	1	1	91	58*	0.4	2
Cc1cc(N2CCCCC2)n2ncc(-c3ccccc3)c2n1	1	1	93	67*	0.3	11
CN(CC(=O)Nc1ccc(F)c(F)c1F)C(=O)c1ccc(-n2cncn2)c([N+](=O)[O-])c1	·	·	100	·	·	·
CCOc1ccc(NC(=O)c2ccc(N)cc2)cc1	0	0.9	94	71*	0.3	3
Cc1ccc(C(=O)N/N=C2\CCCc3ccccc32)c(C)c1	0	1.2	92	47	0.5	0
CCCNC(=O)C(Cc1ccc(I)cc1)NC(=O)C1CC1 (centres undefined)	·	·	96	·	·	·
O=C(/C=C/c1cccs1)c1ccc(N2CCOCC2)cc1	0	1	106	96*	0	4
Cc1[nH]n(C(N)=S)c(=O)c1N=Nc1ccc2ccccc2c1	0	0.7	104	63*	0.4	0
Cc1cc(N)n(-c2cc(C)c3ccccc3n2)n1	1	0.8	96	84*	0.2	3
Cc1ccc2nc(-c3cccc(N)c3)[nH]c2c1	0	1	94	88*	0.1	-4
COc1ccc(Cc2nnc(SCC(=O)NC3(C#N)CCCCC3)n2N)cc1	·	·	94	·	·	·
SMILES	ABCB1 block	Diaph act CS	ABCB6 inh MLPCN	FLuc inhib CS	FLuc act counter	ABCG2 inh
O=C(/C=C/Nc1ccc(Br)cc1F)c1ccccc1	0	0.9	101	96*	0	8
CN(C)c1ccc(C(=O)/C=C/c2ccc(Br)cc2)cc1	-1	0.9	107	30	0.7	-10
O=S(=O)(NCC1CCCO1)c1cc(Cl)ccc1Cl (centres undefined)	1	0.9	103	-3	1	0
COCC(C)n1c(C)cc(C(=O)Cn2nc(C(=O)O)c3ccccc3c2=O)c1C (centres undefined)	2	0.8	103	71*	0.3	12
CC(C)(C)CC(=O)Nc1cccc(-c2cn3cccnc3n2)c1	-1	1	97	61*	0.4	3
Cc1cc(/C=N\NC(=O)COc2cccc3cccnc23)c(C)n1-c1ccc(Br)cc1	2	0.8	101	15	0.8	20

Assay outcomes: PubChem, several laboratories
